In ChEMBL document CHEMBL1123124, “New antihistaminic N-heterocyclic 4-piperidinamines. 2. Synthesis and antihistaminic activity of 1-[(4-fluorophenyl)methyl]-N-(4-piperidinyl)-1H-benzimidazol-2-a mines” (1985):

Columns and labels:
Format in all cases: functional
[1] = system: Rattus norvegicus; assay: In vivo antihistaminic activity using compound 48/80 induced lethality test after 1 hr of subcutaneous administration in rat; conditions: sc
Procedure, shortened: (§1)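 Protection was survival for 4 h after challenge. ED50 with confidence limits was calculated by Finney from five rats per dose and at least three doses of a geometric series (0.0025–40 mg/kg). Estimated ED50 used at least two rats per dose.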

[2] = system: Rattus norvegicus; assay: In vivo antihistaminic activity using compound 48/80 induced lethality test in rat after 2 hr of oral administration; procedure, shortened: as §1
[3] = system: Rattus norvegicus; assay: Inhibition of serotonin skin reaction in rat after 2 hr of subcutaneous administration.; conditions: sc
[4] = system: Rattus norvegicus; assay: Inhibition of histamine skin reaction in rat after 2 hr of subcutaneous administration.; conditions: sc
[5] = system: Rattus norvegicus; assay: Inhibition of mydriatic activity in rat after 2 hr of intraperitoneal administration; conditions: ip
[6] = system: Cavia porcellus; assay: In vivo histamine induced lethality after 8 hours of iv administration in guinea pig
[7] = system: Cavia porcellus; assay: In vivo histamine induced lethality after 24 hours of iv administration in guinea pig
[8] = system: Rattus norvegicus; assay: Inhibition of serotonin skin reaction in rat after 2 hr of oral administration.
Procedure, shortened: (§2)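 Test compound or solvent given orally to rats 2 h before four intradermal injections into clipped back: two of 50 μL histamine dihydrochloride (1 mg/mL in saline), two of 50 μL serotonin (2 μg/mL in saline). Then iv 0.5 mL of 0.5% trypan blue. Bluing of skin reactions scored 30 min later.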

[9] = system: Cavia porcellus; assay: In vivo histamine induced lethality after 3 hours of iv administration in guinea pig
[10] = system: Rattus norvegicus; assay: Inhibition of histamine skin reaction in rat after 2 hr of oral administration.; procedure, shortened: as §2
[11] = system: Rattus norvegicus; assay: Inhibition of mydriatic activity in rat after 2 hr of oral administration.

Row | SMILES | ED50 [1] [mg/kg] | ED50 [2] [mg/kg] | further results
1 | COc1ccc(CCN2CCC(Nc3nc4ccccc4n3Cc3ccc(F)cc3)CC2)c(OC)c1.Cl | 0.31 | 0.31 | 
2 | COc1ccc(SCCCN2CCC(Nc3nc4ccccc4n3Cc3ccc(F)cc3)CC2)cc1 | 2.5 |  | 
3 | Cc1ccc2nc(NC3CCN(CCc4ccccc4)CC3)n(Cc3ccc(F)cc3)c2c1 | > 2.5 |  | 
4 | COc1ccc(OC)c(CCN2CCC(Nc3nc4ccccc4n3Cc3ccc(F)cc3)CC2)c1 | 0.63 | 0.63 | 
5 | O=C(OCc1ccccc1)Oc1ccc(CCN2CCC(Nc3nc4ccccc4n3Cc3ccc(F)cc3)CC2)cc1 | 0.31 | 0.16 | 
6 | COc1ccc(C(=O)Oc2ccc(CCN3CCC(Nc4nc5ccccc5n4Cc4ccc(F)cc4)CC3)cc2)cc1 | 0.63 | 0.16 | 
7 | CC(=O)c1ccc(OCC(O)CN2CCC(Nc3nc4ccccc4n3Cc3ccc(F)cc3)CC2)cc1 (stereo unspecified) | 0.63 | 1.25 | 
8 | COc1ccc(S(=O)(=O)CCCN2CCC(Nc3nc4ccccc4n3Cc3ccc(F)cc3)CC2)cc1 | 0.31 | 2.5 | 
9 | CCCCOc1ccccc1OCC(O)CN1CCC(Nc2nc3ccccc3n2Cc2ccc(F)cc2)CC1 (stereo unspecified) | 2.5 |  | 
10 | COc1ccccc1CCN1CCC(Nc2nc3ccccc3n2Cc2ccc(F)cc2)CC1 | 1.25 | 0.63 | 
11 | CC(Cc1ccccc1)N1CCC(Nc2nc3ccccc3n2Cc2ccc(F)cc2)CC1 (stereo unspecified) | 2.5 |  | 
12 | COc1ccccc1OCC(O)CN1CCC(Nc2nc3ccccc3n2Cc2ccc(F)cc2)CC1 (stereo unspecified) | 1.25 | 0.63 | 
13 | Cl.Fc1ccc(Cn2c(NC3CCN(CCN4CCOCC4)CC3)nc3ccccc32)cc1 | 0.31 | 2.5 | 
14 | Fc1ccc(Cn2c(NC3CCN(CCCOc4ccccc4)CC3)nc3ccccc32)cc1 | 1.25 | 0.31 | 
15 | NC(=O)COc1ccc(CCN2CCC(Nc3nc4ccccc4n3Cc3ccc(F)cc3)CC2)cc1 | 1.25 | 2.5 | 
16 | Fc1ccc(Cn2c(NC3CCN(CCCCOc4ccccc4)CC3)nc3ccccc32)cc1 | 0.63 | 0.63 | 
17 | Fc1ccc(Cn2c(NC3CCN(CCc4ccccn4)CC3)nc3ccccc32)cc1 | 0.16 | 0.63 | 
18 | Fc1ccc(Cn2c(NC3CCN(CCc4ccncc4)CC3)nc3ccccc32)cc1 | 0.31 | 1.25 | 
19 | OC(CN1CCC(Nc2nc3ccccc3n2Cc2ccc(F)cc2)CC1)c1ccccc1 (stereo unspecified) | 0.63 | > 2.5 | 
20 | CCOC(=O)COc1ccc(CCN2CCC(Nc3nc4ccccc4n3Cc3ccc(F)cc3)CC2)cc1 | 0.16 | > 2.5 | 
21 | CCCCNC(=O)Oc1ccc(CCN2CCC(Nc3nc4ccccc4n3Cc3ccc(F)cc3)CC2)cc1 | 2.5 |  | 
22 | COc1cccc(CCN2CCC(Nc3nc4ccccc4n3Cc3ccc(F)cc3)CC2)c1.Cl | 0.31 | 0.31 | 
23 | COc1ccc(CCN2CCC(Nc3nc4ccccc4n3Cc3ccc(F)cc3)CC2)cc1OC | 1.25 | 0.16 | 
24 | Cl.N#CC1(c2ccccc2)CCC(N2CCC(Nc3nc4ccccc4n3Cc3ccc(F)cc3)CC2)CC1 (stereo unspecified) | > 2.5 |  | 

Row | SMILES | ED50 [1] [mg/kg] | ED50 [2] [mg/kg] | further results
25 | CN(C)CCN1CCC(Nc2nc3ccccc3n2Cc2ccc(F)cc2)CC1 | 0.63 |  | 
26 | Nc1ccc(CCN2CCC(Nc3nc4ccccc4n3Cc3ccc(F)cc3)CC2)cc1 | 0.31 | 0.63 | 
27 | Cl.Oc1cccc(CCN2CCC(Nc3nc4ccccc4n3Cc3ccc(F)cc3)CC2)c1 | 0.16 | 0.31 | 
28 | O=C(OCCN1CCC(Nc2nc3ccccc3n2Cc2ccc(F)cc2)CC1)N1CCOCC1 | 0.31 | 2.5 | 
29 | CC(CN1CCC(Nc2nc3ccccc3n2Cc2ccc(F)cc2)CC1)c1ccccc1 (stereo unspecified) | 0.63 | 2.5 | 
30 | Fc1ccc(Cn2c(NC3CCN(CCc4cccc5ccccc45)CC3)nc3ccccc32)cc1 | 1.25 | 0.63 | 
31 | COC(=O)COc1ccc(CCN2CCC(Nc3nc4ccccc4n3Cc3ccc(F)cc3)CC2)cc1 | 2.5 |  | 
32 | CC(c1ccccc1)N1CCC(Nc2nc3ccccc3n2Cc2ccc(F)cc2)CC1 (stereo unspecified) | 0.31 | 2.5 | 
33 | CSc1ccc(CCN2CCC(Nc3nc4ccccc4n3Cc3ccc(F)cc3)CC2)cc1 | 0.63 | 1.25 | 
34 | Br.Br.Fc1ccc(Cn2c(NC3CCNCC3)nc3ccccc32)cc1 | 0.056 | 1.02 | 
35 | Fc1ccc(Cn2c(NC3CCN(CCNCc4ccccc4)CC3)nc3ccccc32)cc1 | 1.25 | > 2.5 | 
36 | Fc1ccc(Cn2c(NC3CCN(CCCNc4ccccc4)CC3)nc3ccccc32)cc1 | 0.63 | 2.5 | 
37 | Cl.N#CCOc1ccc(CCN2CCC(Nc3nc4ccccc4n3Cc3ccc(F)cc3)CC2)cc1 | 0.63 | 0.08 | 
38 | Cl.NCCN1CCC(Nc2nc3ccccc3n2Cc2ccc(F)cc2)CC1 | 1.25 | > 2.5 | 
39 | COc1cccc(OC)c1OCC(O)CN1CCC(Nc2nc3ccccc3n2Cc2ccc(F)cc2)CC1 (stereo unspecified) | 0.63 | 1.25 | 
40 | COc1ccc(OCCCN2CCC(Nc3nc4ccccc4n3Cc3ccc(F)cc3)CC2)cc1 | 0.31 | 0.31 | 
41 | Fc1ccc(Cn2c(NC3CCN(CCc4ccc(OCc5ccccc5)cc4)CC3)nc3ccccc32)cc1 | 2.5 |  | 
42 | Cl.Cn1nnn(CCN2CCC(Nc3nc4ccccc4n3Cc3ccc(F)cc3)CC2)c1=O | 0.31 | > 2.5 | 
43 | COc1ccc(C(=O)OCCN2CCC(Nc3nc4ccccc4n3Cc3ccc(F)cc3)CC2)cc1.Cl | 0.31 | 0.63 | 
44 | COC(=O)Oc1ccc(CCN2CCC(Nc3nc4ccccc4n3Cc3ccc(F)cc3)CC2)cc1 | 0.16 | 0.16 | 
45 | Fc1ccc(Cn2c(NC3CCN(CCN(Cc4ccccc4)Cc4ccccc4)CC3)nc3ccccc32)cc1 | > 2.5 |  | 
46 | Fc1ccc(Cn2c(NC3CCN(CCC=C4c5ccccc5CCc5ccccc54)CC3)nc3ccccc32)cc1 | > 2.5 |  | 
47 | Fc1ccc(Cn2c(NC3CCN(C/C=C/c4ccccc4)CC3)nc3ccccc32)cc1 | 1.25 | > 2.5 | 
48 | Fc1ccc(Cn2c(NC3CCN(CCc4cccs4)CC3)nc3ccccc32)cc1 | 0.16 | 0.63 | 

Row | SMILES | ED50 [1] [mg/kg] | ED50 [2] [mg/kg] | further results
49 | CNC(=O)NCCN1CCC(Nc2nc3ccccc3n2Cc2ccc(F)cc2)CC1 | 0.02 | > 2.5 | 
50 | CCOc1ccc(CCN2CCC(Nc3nc4ccccc4n3Cc3ccc(F)cc3)CC2)cc1 | 1.25 | 0.16 | 
51 | Cl.Fc1ccc(Cn2c(NC3CCN(CCc4ccccc4)CC3)nc3ccccc32)cc1 | 0.31 | 0.63 | 
52 | Cc1cc(CCN2CCC(Nc3nc4ccccc4n3Cc3ccc(F)cc3)CC2)ccc1O.Cl | 0.08 | 0.16 | 
53 | CCn1nnn(CCN2CCC(Nc3nc4ccccc4n3Cc3ccc(F)cc3)CC2)c1=O | 0.16 | > 2.5 | 
54 | Oc1nc2ccccc2n1CCCN1CCC(Nc2nc3ccccc3n2Cc2ccc(F)cc2)CC1 | 0.31 | 1.25 | 
55 | OC(COc1ccccc1)CN1CCC(Nc2nc3ccccc3n2Cc2ccc(F)cc2)CC1 (stereo unspecified) | 0.63 | 1.25 | 
56 | O=C(Cc1ccccc1)Oc1ccc(CCN2CCC(Nc3nc4ccccc4n3Cc3ccc(F)cc3)CC2)cc1 | 0.31 | 0.08 | 
57 | Cl.Fc1ccc(CCN2CCC(Nc3nc4ccccc4n3Cc3ccc(F)cc3)CC2)cc1 | 0.31 | > 2.5 | 
58 | COc1cc(CCN2CCC(Nc3nc4ccccc4n3Cc3ccc(F)cc3)CC2)cc(OC)c1OC.Cl | 1.25 | 0.63 | 
59 | Fc1ccc(Cn2c(NC3CCN(CCc4ccccc4)CC3)nc3cc(Cl)ccc32)cc1 | > 2.5 |  | 
60 | CCNC(=O)COc1ccc(CCN2CCC(Nc3nc4ccccc4n3Cc3ccc(F)cc3)CC2)cc1 | 1.25 | 2.5 | 
61 | Fc1ccc(Cn2c(NC3CCN(C4CCCCC4)CC3)nc3ccccc32)cc1 | 0.31 | > 2.5 | 
62 | CNC(=O)Oc1ccc(CCN2CCC(Nc3nc4ccccc4n3Cc3ccc(F)cc3)CC2)cc1 | 1.25 | 2.5 | 
63 | CN1CCC(Nc2nc3ccccc3n2Cc2ccc(F)cc2)CC1 | 0.16 | 2.5 | ED50 [3]: ≥ 0.63 mg/kg; ED50 [4]: 0.04 mg/kg; ED50 [5]: > 40 mg/kg
64 | N#CCN1CCC(Nc2nc3ccccc3n2Cc2ccc(F)cc2)CC1 | 0.16 | 2.5 | 
65 | Cl.O=C(COc1ccc(CCN2CCC(Nc3nc4ccccc4n3Cc3ccc(F)cc3)CC2)cc1)N1CCCCC1 | 1.25 | 1.25 | 
66 | CS(=O)(=O)c1ccc(CCN2CCC(Nc3nc4ccccc4n3Cc3ccc(F)cc3)CC2)cc1 | 1.25 | > 2.5 | 
67 | O=c1[nH]c2ccccc2n1CCCN1CCN(C(c2ccccc2)c2ccccc2)CC1 [OXATOMIDE] |  |  | ED50 [6]: 1.25 mg/kg; ED50 [7]: > 5 mg/kg; ED50 [8]: 32.6 mg/kg; ED50 [9]: 0.2 mg/kg; ED50 [10]: 9.36 mg/kg; ED50 [11]: > 160 mg/kg
68 | COc1ccc(C(=O)N(CCN2CCC(Nc3nc4ccccc4n3Cc3ccc(F)cc3)CC2)C(=O)c2ccc(OC)cc2)cc1.Cl | > 2.5 |  | 
69 | Cc1cc(CCN2CCC(Nc3nc4ccccc4n3Cc3ccc(F)cc3)CC2)ccc1OCc1ccccc1 | > 2.5 |  | 
70 | COc1ccc(OCC(O)CN2CCC(Nc3nc4ccccc4n3Cc3ccc(F)cc3)CC2)cc1 (stereo unspecified) | 1.25 | 2.5 | 
71 | C=CCOc1ccc(CCN2CCC(Nc3nc4ccccc4n3Cc3ccc(F)cc3)CC2)cc1.Cl | 2.5 |  | 
72 | O=C(NCCN1CCC(Nc2nc3ccccc3n2Cc2ccc(F)cc2)CC1)c1ccc(F)cc1 | 0.31 | 2.5 | 
